Test results taken from ChEMBL document CHEMBL1649122, “Abc1p is a multidrug efflux transporter that tips the balance in favor of innate azole resistance in Candida krusei” (2009).
Values after ≈ are worked out from the molar mass of the structure shown. Active and inactive are the calls of the source. The calls are words filed in the database; no cut-off is given here. *1 amine or outer side, *2 acyl side, *3 side chain or, on linkers, in order; H or OH if unused. Where a SMILES comes first, the peptide text is derived from it. [ ]: non-standard residue; d: D form. X1 = CC[C@@H](C)[C@@H](O[*:1])C(=O)[*:2]; NMeVal(β-OH) = CN[C@H](C(=O)O)C(C)(C)O; NMeF = CN[C@@H](Cc1ccccc1)C(=O)O; aIle = CC[C@@H](C)[C@H](N)C(=O)O; NMeV = CN[C@H](C(=O)O)C(C)C

Tests used:
[1] = target: ATP binding cassette transporter Abc1p (Issatchenkia orientalis) (UniProt Q09GQ4); experiment: Inhibition of Candida krusei ABC1 expressed in Saccharomyces cerevisiae isolate ADdelta at 4 nM; conditions: Pichia kudriavzevii
[2] = system: Pichia kudriavzevii; experiment: Antimicrobial activity against Candida krusei NZCDC 89.102 after 48 hrs by liquid microdilution assay; format: functional; conditions: NZCDC 89.102, 48 h
Method in brief: (§1)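 Liquid broth microdilution susceptibility assay in CSM medium at pH 7.0, which was also the medium used for the expression studies. Fungal strains were maintained in YPD. The S. cerevisiae test strains carry C. krusei ABC1 or fungal ERG11 alleles integrated at the chromosomal PDR5 locus.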

[3] = system: Saccharomyces cerevisiae; experiment: Antimicrobial activity against Saccharomyces cerevisiae isolate AD overexpressing Candida krusei ERG11C after 48 hrs by liquid microdilution assay; format: functional; method in brief: as §1
[4] = system: Pichia kudriavzevii; experiment: Antimicrobial activity against Candida krusei B2399 after 48 hrs by CLSI method; format: functional; conditions: B2399, 48 h
Method in brief: (§2)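 Azole MICs were determined by the CLSI M27-A2 broth microdilution reference method. They were interpreted against the CLSI breakpoints. Strains were maintained in YPD medium (1% yeast extract, 2% peptone, 2% glucose).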

[5] = system: Pichia kudriavzevii; experiment: Antimicrobial activity against Candida krusei NZCDC 90.147 after 48 hrs by CLSI method; format: functional; method in brief: as §2
[6] = system: Pichia kudriavzevii; experiment: Increase in ERG11 mRNA expression in Candida krusei B2399 at MIC concentration after 1 hr by hot-phenol extraction based Northern blotting; format: functional, organism-based
Method in brief: (§3)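 Northern blot. Logarithmically grown C. krusei B2399 was exposed to azoles for 60 min (FLC 1x MIC; VRC, MCZ, ITC 2x MIC) or to FLC at 1x MIC over a time course. About 100 OD units of cells were harvested. Total RNA was extracted with hot phenol, and 10 µg was run on 1.2% denaturing agarose. Blots were probed with radiolabelled ABC1 or ERG11, with ACT1 as internal control.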

[7] = system: Pichia kudriavzevii; experiment: Increase in ERG11 mRNA expression in Candida krusei B2400 at MIC concentration after 80 mins by hot-phenol extraction based Northern blotting; format: functional, organism-based
[8] = system: Pichia kudriavzevii; experiment: Antimicrobial activity against Candida krusei IFO0011 after 48 hrs by CLSI method; format: functional; conditions: IFO0011, 48 h; method in brief: as §2
[9] = system: Saccharomyces cerevisiae; experiment: Fold resistant, ratio of MIC for Saccharomyces cerevisiae isolate ADdelta overexpressing Saccharomyces cerevisiae ERG11 to MIC for Saccharomyces cerevisiae isolate ADdelta overexpressing Abc1p; format: functional
Method in brief: (§4)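 Fold resistance is the ratio of azole MICs between S. cerevisiae overexpressing strains. The MICs were measured by liquid broth microdilution in CSM medium at pH 7.0. The ERG11 or ABC1 constructs are integrated at the PDR5 locus.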

[10] = system: Saccharomyces cerevisiae; experiment: Antimicrobial activity against Saccharomyces cerevisiae isolate ADdelta overexpressing Abc1p after 48 hrs by liquid microdilution assay; format: functional; method in brief: as §1
[11] = system: Saccharomyces cerevisiae; experiment: Antimicrobial activity against Saccharomyces cerevisiae isolate ADdelta overexpressing Saccharomyces cerevisiae ERG11 after 48 hrs by liquid microdilution assay; format: functional; method in brief: as §1
[12] = system: Pichia kudriavzevii; experiment: Increase in ABC1 mRNA expression in Candida krusei B2399 at MIC concentration after 320 mins by hot-phenol extraction based Northern blotting; format: functional, organism-based; method in brief: as §3
[13] = system: Pichia kudriavzevii; experiment: Antimicrobial activity against Candida krusei NZCDC 89.021 after 48 hrs by CLSI method; format: functional; conditions: NZCDC 89.021, 48 h; method in brief: as §2
[14] = system: Saccharomyces cerevisiae; experiment: Antimicrobial activity against Saccharomyces cerevisiae isolate ADdelta overexpressing Candida albicans ERG11A after 48 hrs by liquid microdilution assay; format: functional; method in brief: as §1
[15] = system: Pichia kudriavzevii; experiment: Antimicrobial activity against Candida krusei IFO0011 after 48 hrs by liquid microdilution assay; format: functional; conditions: IFO0011, 48 h; method in brief: as §1
[16] = system: Pichia kudriavzevii; experiment: Antimicrobial activity against Candida krusei B2399 after 48 hrs by liquid microdilution assay; format: functional; conditions: B2399, 48 h; method in brief: as §1
[17] = system: Saccharomyces cerevisiae; experiment: Fold resistant, ratio of MIC for Saccharomyces cerevisiae isolate ADdelta overexpressing Candida albicans ERG11A to MIC for Saccharomyces cerevisiae isolate ADdelta overexpressing Abc1p; format: functional; method in brief: as §4
[18] = system: Pichia kudriavzevii; experiment: Antimicrobial activity against Candida krusei NZCDC 89.221 after 48 hrs by liquid microdilution assay; format: functional; conditions: NZCDC 89.221, 48 h; method in brief: as §1
[19] = system: Saccharomyces cerevisiae; experiment: Fold resistant, ratio of MIC for Saccharomyces cerevisiae isolate ADdelta overexpressing Candida krusei ERG11g to MIC for Saccharomyces cerevisiae isolate ADdelta overexpressing Abc1p; format: functional; method in brief: as §4
[20] = system: Pichia kudriavzevii; experiment: Increase in ERG11 mRNA expression in Candida krusei B2399 at > 200 ug/ml after up to 320 mins by hot-phenol extraction based Northern blotting; format: functional, organism-based; method in brief: as §3
[21] = target: ATP binding cassette transporter Abc1p (Issatchenkia orientalis) (UniProt Q09GQ4); experiment: Inhibition of Candida krusei […] expressed in Saccharomyces cerevisiae isolate ADdelta assessed as fractional inhibitory concentration index at 2.5 ug/ml after 48 hrs by checkerboard susceptibility assay; conditions: Pichia kudriavzevii
Method in brief: (§5)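 Checkerboard susceptibility assay combining the Abc1p inhibitor with FLC or ITC. MICs were determined at various inhibitor concentrations. The fractional inhibitory concentration index was calculated for each combination.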

[22] = system: Pichia kudriavzevii; experiment: Antimicrobial activity against Candida krusei NZCDC 89.021 after 48 hrs by liquid microdilution assay; format: functional; conditions: NZCDC 89.021, 48 h; method in brief: as §1
[23] = system: Saccharomyces cerevisiae; experiment: Fold resistant, ratio of MIC for Saccharomyces cerevisiae isolate ADdelta overexpressing Candida krusei ERG11C to MIC for Saccharomyces cerevisiae isolate ADdelta overexpressing Abc1p; format: functional; method in brief: as §4
[24] = system: Pichia kudriavzevii; experiment: Antimicrobial activity against Candida krusei NZCDC 89.102 after 48 hrs by CLSI method; format: functional; method in brief: as §2
[25] = system: Pichia kudriavzevii; experiment: Antimicrobial activity against Candida krusei NZCDC 90.147 after 48 hrs by liquid microdilution assay; format: functional; conditions: NZCDC 90.147, 48 h; method in brief: as §1
[26] = target: ATP binding cassette transporter Abc1p (Issatchenkia orientalis) (UniProt Q09GQ4); experiment: Inhibition of Candida krusei ABC1 expressed in Saccharomyces cerevisiae isolate ADdelta at 23 nM; conditions: Pichia kudriavzevii
[27] = system: Saccharomyces cerevisiae; experiment: Antimicrobial activity against Saccharomyces cerevisiae isolate ADdelta overexpressing Candida krusei ERG11g after 48 hrs by liquid microdilution assay; format: functional; method in brief: as §1
[28] = target: ATP binding cassette transporter Abc1p (Issatchenkia orientalis) (UniProt Q09GQ4); experiment: Inhibition of Candida krusei B2399 Abc1p assessed as fractional inhibitory concentration index at 2.5 ug/ml after 48 hrs by checkerboard susceptibility assay; conditions: Pichia kudriavzevii; method in brief: as §5
[29] = system: Pichia kudriavzevii; experiment: Antimicrobial activity against Candida krusei NZCDC 89.221 after 48 hrs by CLSI method; format: functional; method in brief: as §2
[30] = target: ATP binding cassette transporter Abc1p (Issatchenkia orientalis) (UniProt Q09GQ4); experiment: Inhibition of Candida krusei Abc1p expressed in Saccharomyces cerevisiae isolate AD assessed as reduction of itraconazole MIC at 5 ug after 48 hrs by agarose diffusion assay; conditions: Pichia kudriavzevii
[31] = target: ATP binding cassette transporter Abc1p (Issatchenkia orientalis) (UniProt Q09GQ4); experiment: Inhibition of Candida krusei B2399 Abc1p assessed as reduction of itraconazole MIC at 5 ug after 48 hrs by agarose diffusion assay; conditions: Pichia kudriavzevii
[32] = target: ATP binding cassette transporter Abc1p (Issatchenkia orientalis) (UniProt Q09GQ4); experiment: Inhibition of Candida krusei IF011 Abc1p assessed as reduction of itraconazole MIC at 5 ug after 48 hrs by agarose diffusion assay; conditions: Pichia kudriavzevii
[33] = target: ATP binding cassette transporter Abc1p (Issatchenkia orientalis) (UniProt Q09GQ4); experiment: Inhibition of Candida krusei ABC1 expressed in Saccharomyces cerevisiae isolate ADdelta at 2.5 uM; conditions: Pichia kudriavzevii
Method in brief: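 Agarose disk-diffusion test of S. cerevisiae AD overexpressing C. krusei Abc1p, with the parent AD strain as comparison. Cells were pregrown from YPD overnight into CSM to mid-log at 30°C. They were seeded at OD600 0.008 in CSM with 0.6% agarose, overlaid on CSM agar (pH 7.0). Paper disks carrying set nmol amounts of xenobiotic were applied, and plates were incubated at 30°C for 48 h before reading growth inhibition zones.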

[34] = target: ATP binding cassette transporter Abc1p (Issatchenkia orientalis) (UniProt Q09GQ4); experiment: Inhibition of Candida krusei ABC1 expressed in Saccharomyces cerevisiae isolate ADdelta at 7 nM; conditions: Pichia kudriavzevii
[35] = target: ATP binding cassette transporter Abc1p (Issatchenkia orientalis) (UniProt Q09GQ4); experiment: Inhibition of Candida krusei ABC1 expressed in Saccharomyces cerevisiae isolate ADdelta at 0.24 nM; conditions: Pichia kudriavzevii

`O=[N+]([O-])c1cc[n+]([O-])c2ccccc12` was tested. Which Activity [1] did it give?
The Activity was “inactive”.

Which results are given for `OC(Cn1cncn1)(Cn1cncn1)c1ccc(F)cc1F` [FLUCONAZOLE]?
MIC [2]: 256 µg/mL (≈ 836 µM); MIC [3]: 4 µg/mL (≈ 13.1 µM); MIC [4]: 32 µg/mL (≈ 104 µM); MIC [5]: 128 µg/mL (≈ 418 µM); Activity [6]: Active; Activity [7]: Active; MIC [8]: 128 µg/mL (≈ 418 µM); ratio [9]: 4; MIC [10]: 0.5 µg/mL (≈ 1.63 µM); MIC [11]: 2 µg/mL (≈ 6.53 µM); Activity [12]: Active; MIC [13]: 32 µg/mL (≈ 104 µM); MIC [14]: 2 µg/mL (≈ 6.53 µM); MIC [15]: 256 µg/mL (≈ 836 µM); MIC [16]: 256 µg/mL (≈ 836 µM); ratio [17]: 4; MIC [18]: 256 µg/mL (≈ 836 µM); ratio [19]: 128; Activity [20]: inactive; fractional inhibitory concentration index (FICI) [21]: 0.112; MIC [22]: 256 µg/mL (≈ 836 µM); ratio [23]: 8; MIC [24]: 32 µg/mL (≈ 104 µM); MIC [25]: 256 µg/mL (≈ 836 µM); Activity [26]: inactive; MIC [27]: 64 µg/mL (≈ 209 µM); fractional inhibitory concentration index (FICI) [28]: 0.35; MIC [29]: 32 µg/mL (≈ 104 µM)

Which results are given for `C=CC[C@@H]1/C=C(\C)C[C@H](C)C[C@H](OC)[C@H]2O[C@@](O)(C(=O)C(=O)N3CCCC[C@H]3C(=O)O[C@H](/C(C)=C/[C@@H]3CC[C@@H](O)[C@H](OC)C3)[C@H](C)[C@@H](O)CC1=O)[C@H](C)C[C@@H]2OC`?
Activity [30]: Active; Activity [31]: Active; Activity [32]: Active

For `C[C@H]1c2cccc(O)c2C(=O)C2=C(O)[C@]3(O)C(=O)C(C(N)=O)=C(O)[C@@H](N(C)C)[C@@H]3[C@@H](O)[C@@H]21`, which Activity [33] is on record?
Its Activity is “inactive”.

For `CC[C@@H](C)[C@@H]1NC(=O)[C@@H]2CCCN2C(=O)[C@H](Cc2ccccc2)N(C)C(=O)[C@H](Cc2ccccc2)NC(=O)[C@H](C(C)C)N(C)C(=O)[C@@H]([C@H](C)CC)OC(=O)[C@H](C(C)(C)O)N(C)C(=O)[C@H](CC(C)C)NC(=O)[C@H](C(C)C)N(C)C1=O` (cyclo(F[NMeF]P[aIle][NMeV]L[NMeVal(β-OH)][X1][NMeV])), which Activity [34] is on record?
Its Activity is “inactive”.

`C/C1=C/C(=O)O[C@@H]2C[C@@H](CC[C@H](C)/C=C\C=C\CC1)O[C@@](O)([C@@H]1CSC(=O)N1)C2` was tested. Which Activity [35] did it give?
The Activity was “Active”.
